A short description of experiment [1]: Displacement of [3H]DTG from sigma 2 receptor in rat liver membrane after 120 mins. Format: cell membranes. An outline of the steps:
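Rat liver membranes (~300 µg protein) incubated with ~5 nM [3H]DTG plus 1 µM (+)-pentazocine to mask σ1 sites, 120 min at room temperature; 10 µM haloperidol defines nonspecific binding; filtration and scintillation counting. One-site nonlinear regression IC50, converted to Ki by Cheng-Prusoff; mean ± SEM.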
For orientation: Loss of bound radioactivity is the signal in a displacement assay; it reports binding, not function.

Experiment [2] can be described thus: Selectivity for rat liver sigma 2 receptor over guinea pig brain sigma 1 receptor.

For the molecule `COc1cc2c(cc1OC)CN(CCCCNC(=O)c1cc(C)ccc1OCCF)CC2`, the Ki (as a rule, the dissociation constant of the complex between target and ligand, obtained from inhibition or displacement) in experiment [1] came out at 6.95 nM. The Ratio Ki in experiment [2] came to 48. On to `COc1cc2c(cc1OC)CN(CCNC(=O)c1cc(C)ccc1OCCF)CC2`, for which, in experiment [1], the Ki was 102 nM. In addition, the Ratio Ki in experiment [2] turned out to be 222.

Consider `COc1cc2c(cc1OC)CN(CCCCNC(=O)c1cc(Br)ccc1OCCF)CC2`, for which the inhibition constant (Ki) in experiment [1] was 0.65 nM. Besides, the Ratio Ki in experiment [2] is 1660.

As for `COc1cc2c(cc1OC)CN(CCCCNC(=O)c1cc(I)cc(OC)c1OCCF)CC2`, the inhibition constant (Ki) in experiment [1] was 0.26 nM. The Ratio Ki in experiment [2] came out at 8190.

In the case of `COc1cc2c(cc1OC)CN(CCCCNC(=O)c1cc(I)ccc1OCCF)CC2`, the affinity in experiment [1] corresponds to a Ki of 1.06 nM.

(Values after ChEMBL document CHEMBL1145439, “Fluorine-18-labeled benzamide analogues for imaging the sigma2 receptor status of solid tumors with positron emission tomography” (J Med Chem, 2007).)
